According to ChEMBL document CHEMBL1275455, “Resistance and virulence of Pseudomonas aeruginosa clinical strains overproducing the MexCD-OprJ efflux pump” (2008):
≈ marks a conversion by molar mass, not a printed value.

Legend:
Pseudomonas aeruginosa [1] = test: Antibacterial activity against Pseudomonas aeruginosa FK06 by twofold serial dilution method; type: functional
How it was run: (§1)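 MIC by twofold serial dilution in Mueller-Hinton agar with adjusted Ca2+ and Mg2+, spotted with a Steers multiple inoculator at about 10^4 CFU per spot. Plates were incubated at 37°C and read visually at 18 and 24 h. Values are modal MICs of three independent determinations.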

Pseudomonas aeruginosa [2] = test: microbe, parasite or virus in culture; conditions: 2126
Pseudomonas aeruginosa [3] = test: microbe, parasite or virus in culture; conditions: 2439
Pseudomonas aeruginosa [4] = test: Antibacterial activity against Pseudomonas aeruginosa EryR by twofold serial dilution method; type: functional; how it was run: as §1
Pseudomonas aeruginosa [5] = test: Antibacterial activity against Pseudomonas aeruginosa 1956 by twofold serial dilution method; type: functional; how it was run: as §1
Pseudomonas aeruginosa [6] = test: Antibacterial activity against Pseudomonas aeruginosa PAO1 by twofold serial dilution method; type: functional; how it was run: as §1
Pseudomonas aeruginosa [7] = test: Antibacterial activity against Pseudomonas aeruginosa 3308 by twofold serial dilution method; type: functional
How it was run: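 MIC by serial twofold agar dilution in cation-adjusted Mueller-Hinton agar, about 10^4 CFU per spot applied with Steers multiple inoculator; plates at 37°C, read visually at 18 and 24 h. Modal values of three independent determinations. For pNF225 carriers, 150 μg/ml ticarcillin was added to growth cultures.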

Pseudomonas aeruginosa [8] = test: Antibacterial activity against Pseudomonas aeruginosa FE60 by twofold serial dilution method; type: functional; how it was run: as §1
Pseudomonas aeruginosa [9] = test: Activity of beta-lactamase AmpC in Pseudomonas aeruginosa 2126 by spectrophotometry
How it was run: (§2)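 Crude French press lysates tested spectrophotometrically with nitrocefin; activity in nmol nitrocefin·min−1·mg protein−1. Induced activity obtained by adding 50 μg/ml cefoxitin to MHB culture 3 h before end of incubation; uninduced without. Triplicate measurements per strain; run-to-run variation under 15%.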

Pseudomonas aeruginosa [10] = test: Activity of beta-lactamase AmpC in Pseudomonas aeruginosa 2439 by spectrophotometry; how it was run: as §2
Pseudomonas aeruginosa [11] = test: Activity of beta-lactamase AmpC in Pseudomonas aeruginosa EryR by spectrophotometry; how it was run: as §2
[12] = test system: Pseudomonas aeruginosa PAO1; test: Activity of beta-lactamase AmpC in Pseudomonas aeruginosa PAO1 by spectrophotometry; how it was run: as §2
Pseudomonas aeruginosa [13] = test: Activity of beta-lactamase AmpC in Pseudomonas aeruginosa 3308 by spectrophotometry; how it was run: as §2
Pseudomonas aeruginosa [14] = test: Activity of beta-lactamase AmpC in Pseudomonas aeruginosa 1956 by spectrophotometry; how it was run: as §2
Pseudomonas aeruginosa [15] = test: Antibacterial activity against Pseudomonas aeruginosa 2126 harboring pNF225 carrying nfxB by twofold serial dilution method; type: functional
How it was run: (§3)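 nfxB plasmid pNF225 was electroporated into the strains and kept by adding 150 μg/ml ticarcillin to growth media. MIC by twofold serial dilution in cation-adjusted Mueller-Hinton agar, about 10^4 CFU per spot by Steers inoculator, at 37°C. Plates were read visually at 18 and 24 h. Values are modal MICs of three independent determinations.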

Pseudomonas aeruginosa [16] = test: Antibacterial activity against Pseudomonas aeruginosa 1956 harboring pNF225 carrying nfxB by twofold serial dilution method; type: functional; how it was run: as §3
Pseudomonas aeruginosa [17] = test: Antibacterial activity against Pseudomonas aeruginosa 2439 harboring pNF225 carrying nfxB by twofold serial dilution method; type: functional; how it was run: as §3
Pseudomonas aeruginosa [18] = test: Antibacterial activity against Pseudomonas aeruginosa EryR harboring pNF225 carrying nfxB by twofold serial dilution method; type: functional; how it was run: as §3
Pseudomonas aeruginosa [19] = test: Antibacterial activity against Pseudomonas aeruginosa FK06 harboring pNF225 carrying nfxB by twofold serial dilution method; type: functional; how it was run: as §3
Pseudomonas aeruginosa [20] = test: Antibacterial activity against Pseudomonas aeruginosa 3308 harboring pNF225 carrying nfxB by twofold serial dilution method; type: functional; how it was run: as §3

Molecule | MIC (Pseudomonas aeruginosa [1]) [µg/mL] | MIC (Pseudomonas aeruginosa [2]) [µg/mL] | MIC (Pseudomonas aeruginosa [3]) [µg/mL] | MIC (Pseudomonas aeruginosa [4]) [µg/mL] | MIC (Pseudomonas aeruginosa [5]) [µg/mL] | MIC (Pseudomonas aeruginosa [6]) [µg/mL] | MIC (Pseudomonas aeruginosa [7]) [µg/mL] | MIC (Pseudomonas aeruginosa [8]) [µg/mL] | Activity (Pseudomonas aeruginosa [9]) [nmol/min/mg] | Activity (Pseudomonas aeruginosa [10]) [nmol/min/mg] | Activity (Pseudomonas aeruginosa [11]) [nmol/min/mg] | Activity [12] [nmol/min/mg] | Activity (Pseudomonas aeruginosa [13]) [nmol/min/mg] | Activity (Pseudomonas aeruginosa [14]) [nmol/min/mg] | MIC (Pseudomonas aeruginosa [15]) [µg/mL] | MIC (Pseudomonas aeruginosa [16]) [µg/mL] | MIC (Pseudomonas aeruginosa [17]) [µg/mL] | MIC (Pseudomonas aeruginosa [18]) [µg/mL] | MIC (Pseudomonas aeruginosa [19]) [µg/mL] | MIC (Pseudomonas aeruginosa [20]) [µg/mL]
CO/N=C(\C(=O)N[C@@H]1C(=O)N2C(C(=O)[O-])=C(C[N+]3(C)CCCC3)CS[C@H]12)c1csc(N)n1 | 8 (≈ 16.6 µM) | 8 (≈ 16.6 µM) | 8 (≈ 16.6 µM) | 8 (≈ 16.6 µM) | 2 (≈ 4.16 µM) | 2 (≈ 4.16 µM) | 4 (≈ 8.32 µM) | 2 (≈ 4.16 µM) |  |  |  |  |  |  |  |  |  |  |  | 
O=C(Cc1cccs1)N[C@@H]1C(=O)N2C(C(=O)O)=C(/C=C/c3ccc([N+](=O)[O-])cc3[N+](=O)[O-])CS[C@H]12 |  |  |  |  |  |  |  |  | 5140 | 2680 | 3110 | 1820 | 2670 | 4550 |  |  |  |  |  | 
NCC[C@H](O)C(=O)N[C@@H]1C[C@H](N)[C@@H](O[C@H]2O[C@H](CN)[C@@H](O)[C@H](O)[C@H]2O)[C@H](O)[C@H]1O[C@H]1O[C@H](CO)[C@@H](O)[C@H](N)[C@H]1O [AMIKACIN] | 1 (≈ 1.71 µM) | 1 (≈ 1.71 µM) | 1 (≈ 1.71 µM) | 2 (≈ 3.42 µM) | 1 (≈ 1.71 µM) | 4 (≈ 6.83 µM) | 0.5 (≈ 0.854 µM) | 1 (≈ 1.71 µM) |  |  |  |  |  |  | 2 (≈ 3.42 µM) | 2 (≈ 3.42 µM) | 2 (≈ 3.42 µM) | 8 (≈ 13.7 µM) | 1 (≈ 1.71 µM) | 1 (≈ 1.71 µM)
C[C@H]1[C@H](NC(=O)/C(=N\OC(C)(C)C(=O)O)c2csc(N)n2)C(=O)N1S(=O)(=O)O [AZTREONAM] | 1 (≈ 2.3 µM) | 1 (≈ 2.3 µM) | 1 (≈ 2.3 µM) | 1 (≈ 2.3 µM) | 1 (≈ 2.3 µM) |  | 1 (≈ 2.3 µM) | 4 (≈ 9.19 µM) |  |  |  |  |  |  |  |  |  |  | 4 (≈ 9.19 µM) | 4 (≈ 9.19 µM)
O=C(N[C@H](CO)[C@H](O)c1ccc([N+](=O)[O-])cc1)C(Cl)Cl [CHLORAMPHENICOL] | 128 (≈ 396 µM) | 128 (≈ 396 µM) | 128 (≈ 396 µM) | 128 (≈ 396 µM) | 128 (≈ 396 µM) | 64 (≈ 198 µM) | 128 (≈ 396 µM) | 64 (≈ 198 µM) |  |  |  |  |  |  | 32 (≈ 99 µM) | 64 (≈ 198 µM) | 64 (≈ 198 µM) | 32 (≈ 99 µM) | 64 (≈ 198 µM) | 64 (≈ 198 µM)
O=C(O)c1cn(C2CC2)c2cc(N3CCNCC3)c(F)cc2c1=O [CIPROFLOXACIN] |  |  |  |  | 1 (≈ 3.02 µM) |  |  | 0.12 (≈ 0.362 µM) |  |  |  |  |  |  |  |  |  |  |  | 0.12 (≈ 0.362 µM)
C[C@@H](O)[C@H]1C(=O)N2C(C(=O)O)=C(SCCNC=N)C[C@H]12 [IMIPENEM ANHYDROUS] | 0.5 (≈ 1.67 µM) | 0.5 (≈ 1.67 µM) | 0.5 (≈ 1.67 µM) | 0.5 (≈ 1.67 µM) | 2 (≈ 6.68 µM) | 2 (≈ 6.68 µM) | 0.12 (≈ 0.401 µM) | 2 (≈ 6.68 µM) |  |  |  |  |  |  | 1 (≈ 3.34 µM) | 4 (≈ 13.4 µM) | 2 (≈ 6.68 µM) | 2 (≈ 6.68 µM) | 2 (≈ 6.68 µM) | 2 (≈ 6.68 µM)
CC1(C)S[C@@H]2[C@H](NC(=O)[C@H](C(=O)O)c3ccsc3)C(=O)N2[C@H]1C(=O)O [TICARCILLIN] | 4 (≈ 10.4 µM) | 4 (≈ 10.4 µM) | 4 (≈ 10.4 µM) | 2 (≈ 5.2 µM) | 8 (≈ 20.8 µM) | 16 (≈ 41.6 µM) | 2 (≈ 5.2 µM) | 16 (≈ 41.6 µM) |  |  |  |  |  |  |  |  |  |  |  | 
NC[C@H]1O[C@H](O[C@H]2[C@H](O)[C@@H](O[C@H]3O[C@H](CO)[C@@H](O)[C@H](N)[C@H]3O)[C@H](N)C[C@@H]2N)[C@H](N)C[C@@H]1O [TOBRAMYCIN] | 0.25 (≈ 0.535 µM) | 0.25 (≈ 0.535 µM) | 0.25 (≈ 0.535 µM) | 0.25 (≈ 0.535 µM) | 0.25 (≈ 0.535 µM) | 0.5 (≈ 1.07 µM) | 0.12 (≈ 0.257 µM) | 0.25 (≈ 0.535 µM) |  |  |  |  |  |  | 0.5 (≈ 1.07 µM) | 0.5 (≈ 1.07 µM) | 0.5 (≈ 1.07 µM) | 1 (≈ 2.14 µM) | 0.25 (≈ 0.535 µM) | 0.25 (≈ 0.535 µM)
GENTAMICIN |  |  |  | 1 | 1 | 2 | 0.25 | 0.25 |  |  |  |  |  |  | 2 | 2 | 2 | 2 |  | 1
